Screening results as filed in PubChem BioAssay.
Compounds with a hit are over-represented: about 2.6% of the library has one in this group of screens.
PHOSPHO1 block: blocks human PHOSPHO1 phosphatase activity. actives 1.1% (n = 290,000). Q8TCT1. inhibition, % at 13.3 µM. AID 1565. recombinant PHOSPHO1, absorbance phosphatase assay; in the data active = inhibition above about 60%
Target sequence (Q8TCT1 whole entry, looked up): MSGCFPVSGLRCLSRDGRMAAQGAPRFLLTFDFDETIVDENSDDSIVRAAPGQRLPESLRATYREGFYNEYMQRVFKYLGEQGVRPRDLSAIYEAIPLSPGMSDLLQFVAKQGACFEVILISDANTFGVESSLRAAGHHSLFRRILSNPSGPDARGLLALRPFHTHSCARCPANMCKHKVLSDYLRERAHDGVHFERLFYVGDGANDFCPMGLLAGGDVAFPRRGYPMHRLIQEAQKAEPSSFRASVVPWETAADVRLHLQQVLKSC
IMP-1 inh: inhibitors of Pseudomonas aeruginosa IMP-1 metallo-beta-lactamase | purified IMP-1, nitrocefin hydrolysis, epi-absorbance fluorescence | inhibition, % at 5.6 µM | actives 0.45% (n = 290,000);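 active = inhibition above the mean plus 3 SD of all compounds in the same screening run, cut at about 4.5% in these data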;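 also: 0% = IMP-1 with DMSO and 100% = DMSO wells lacking enzyme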
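System: purified IMP-1 / Input: IMP-1 dispensed at 0.2 nM / Medium: 50 mM HEPES pH 7.1, 50 µM ZnSO4, 0.05% Brij 35 / Timing: 15 min enzyme–compound preincubation, then 25 min nitrocefin reaction, 25 °C / Technique: plate fluorescence quenching by hydrolysis product, ex 480/em 530 nm / Repeats: singlicate testing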
ASAP1 GAP inh: ASAP1 ArfGAP inhibition | Q9ULH1 | ASAP1-stimulated ARF1 GTP hydrolysis, GDP FP detection | inhibition, % at 16.5 µM | actives 0.19% (n = 360,000); in the data active = inhibition above about 25%;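 also: 0% = vehicle with enzyme and substrate and 100% = no enzyme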
Target sequence (Q9ULH1 325-724 limits assumed): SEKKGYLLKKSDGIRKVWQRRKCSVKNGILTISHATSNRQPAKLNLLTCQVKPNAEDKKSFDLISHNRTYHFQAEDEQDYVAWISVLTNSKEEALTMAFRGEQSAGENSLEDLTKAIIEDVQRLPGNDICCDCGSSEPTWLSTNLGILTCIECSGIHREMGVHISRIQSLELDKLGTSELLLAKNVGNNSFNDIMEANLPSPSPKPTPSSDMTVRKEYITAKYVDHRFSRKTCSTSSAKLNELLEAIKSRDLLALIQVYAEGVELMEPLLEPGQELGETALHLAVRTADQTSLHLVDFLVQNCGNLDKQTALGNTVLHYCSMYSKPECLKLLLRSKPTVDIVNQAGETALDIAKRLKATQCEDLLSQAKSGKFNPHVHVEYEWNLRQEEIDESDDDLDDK
Calb FLC: affects C. albicans growth with fluconazole; C. albicans CaCi-2 (fluconazole-resistant clinical isolate) + fluconazole, Alamar Blue growth, 48 h; growth inhibition, % (concentration not given with the values); actives 0.57% (n = 300,000); AID 1979;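 active = growth inhibition above about 58% in most replicates, limit read from the data, passing the limit was not always enough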;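 also: all wells also contain fluconazole at 8 µg/ml as a sub-toxic cotreatment; 0% = median of DMSO wells and 100% = median of geldanamycin control wells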
ARFGAP1 inhibitor: inhibitors of rat ARFGAP1. actives 0.26% (n = 360,000). inhibition, % at 16.5 µM. Arfgap1-stimulated ARF1 GTP hydrolysis, GDP FP detection. AID 651572. Q62848;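 active = inhibition above a per-plate limit, mean inhibition of low control wells plus 3 SD, cut at about 25% in these data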;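 also: 0% = DMSO wells with enzyme and 100% = wells lacking Arfgap1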
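System: truncated rat Arfgap1 GAP domain / Benchmarks: high control wells lacking Arfgap1, low control full reaction with DMSO / Times: compound-enzyme preincubation 20 min, reaction 120 min, detection 60 min, 25 °C / Repeats: one replicate per compound / Also added: human ARF1(Δ1-17)-GTP substrate / Measured by: Tracer-displacement fluorescence polarization with EDTA stop, 620/688 nm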
VIM-2 inhibitor: inhibitors of Pseudomonas aeruginosa VIM-2 metallo-beta-lactamase. AID 1527. actives 0.89% (n = 290,000). inhibition, % at 5.6 µM. purified VIM-2, nitrocefin hydrolysis, epi-absorbance fluorescence;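 active = inhibition above the mean of all tested compounds plus 3 SD, cutoff set per screening run, cut at about 7.5% in these data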;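 also: red hydrolysis product quenches plate fluorescence so inhibitors raise well fluorescence; 0% = enzyme with DMSO and 100% = DMSO without enzyme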
The depositor's hits bear a star; u = inconclusive; x = no result given.

SMILES	PHOSPHO1 block	IMP-1 inh	ASAP1 GAP inh	Calb FLC	ARFGAP1 inhibitor	VIM-2 inhibitor
CCC(CC)C(C(=O)NCc1ccccc1)N1CCN(C(=O)C2CCCO2)CC1 (stereo unspecified)	x	x	2	x	-4	x
Cc1onc(-c2ccccc2)c1C(=O)N1CCN(C(=O)C(=O)c2cccc(C(F)(F)F)c2)CC1	x	x	4	x	-4	x
COc1ccc(-n2nnnc2Sc2ccc(S(=O)(=O)N3CCOCC3)cn2)cc1	85*	x	14	13	-10	x
O=C(O)c1cccnc1C(=O)N1CCc2c([nH]c3ccccc23)C1C(F)(F)F (stereo unspecified)	33	-3	0	8	-9	9.4*
Cc1cccc(Nc2nc(-c3c(C)nc4ccccn34)cs2)c1	-14	0	7	u	9	3
Cc1nc2ccc(NC(=O)N3CCSCC3)cc2s1	3	-3	0	7	-3	0
Clc1cccc(N/N=C/c2ccncc2)c1	6	-2	-22	93*	-4	-3
N#C/C(=C\c1ccc(N2CCOCC2)o1)c1ccccc1	-5	-2	-7	-22	3	-2
COC(=O)C1=C(C)N(Cc2cccc(C(F)(F)F)c2)C(=NCc2ccc(C(F)(F)F)cc2)NC1c1cccc(C(F)(F)F)c1 (stereo unspecified)	x	x	8	x	13	x
CC1(C)CC(=O)C=C(Nc2ccc([N+](=O)[O-])cc2)C1	34	0	-4	78*	2	0
CCc1nnc2n1N=C(c1ccc(-c3cc(Cl)ccc3Cl)o1)CS2	90*	-4	13	27	16	-4
CCOc1ccc(C2NCCc3cc(OC)c(OC)cc32)cc1OC (stereo unspecified)	20	-3	-4	-14	9	-2
Cc1ccc(O)c(N=NC2=C(O)CC(C)(C)CC2=O)c1	-13	-6	5	85*	-1	-7
Nc1nc(N)c2cc(Sc3ccc4ccccc4c3)ccc2n1	42	-1	9	100*	10	-3
O=S(=O)(CC(O)COc1ccccc1Cl)c1ccccc1 (stereo unspecified)	66*	-3	-3	4	2	-2
O=C1NC[C@H](Cc2ccccc2)N(C[C@@H]2CCCN2C[C@H](Cc2ccc(O)cc2)N2C[C@H](Cc3ccccc3)N(CCc3ccccc3)C(=O)C2=O)C1=O	x	x	5	x	-11	x
COc1cc(C(Nc2ccccn2)c2ccc3ccc(C)nc3c2O)cc(OC)c1O (stereo unspecified)	73*	-1	x	113*	x	0
Cc1ccc(-c2nc3c(Cl)cc(Cl)cc3c(=O)n2O)cc1	x	0	-17	96*	0	-2
CCOC1(OCC)OC(c2ccccc2)=C(C#N)C(C=Cc2ccccc2)C1(OCC)OCC (stereo unspecified)	x	x	2	x	-8	x
O=C(O)c1ccccc1-c1nc2cc(Cl)ccc2c(=O)n1O	24	0	6	15	-1	-1
COc1ccccc1C(=O)CSc1n[nH]c(N)n1	80*	-1	3	14	-13	-2
COc1ccc(NC(=O)C[C@H]2C(=O)N(c3ccc(Br)cc3)C[C@@H]2c2ccc(OC)cc2)cc1	x	x	0	x	0	x
CC(C(=O)NCCS(=O)(=O)c1ccc(Br)cc1)S(=O)(=O)c1ccc(Cl)cc1 (stereo unspecified)	11	0	-10	-5	6	-1
CC(C)(C)Cc1nnc(NS(=O)(=O)Cc2ccccc2)s1	14	-4	-5	-7	5	9.0*
COCc1nnc(NC(=O)c2ccc(S(=O)(=O)N(C)Cc3ccccc3)cc2)o1	24	-4	-2	5	-7	-5
SMILES	PHOSPHO1 block	IMP-1 inh	ASAP1 GAP inh	Calb FLC	ARFGAP1 inhibitor	VIM-2 inhibitor
C=CCCC(=O)Nc1nc(C)c(-c2csc(Nc3cc(Cl)ccc3OC)n2)s1	99*	6.2*	5	-2	7	0
COc1cc(/C=C(\C#N)C(=O)c2c[nH]c3ccccc23)cc(OC)c1O	-2	4.8*	9	25	-4	-3
COn1c(SC(C)C)nc2ccccc2c1=O	-80	-5	1	40	-5	-1
C=CCn1c(C(C)NC(=O)c2ccccc2)n[nH]c1=S (stereo unspecified)	80*	-3	13	1	12	-2
O=C(NCCO)c1cccc2c1C(=O)c1ccccc1-2	10	-2	-4	9	13	7.9*
O=c1[nH]c(=O)n(C2OC(CO)C(O)C2O)cc1Br (stereo unspecified)	35	-5	-4	-1	1	0
COC(=O)c1cc2occc2n1Cc1ccc(Cl)cc1	64*	-4	-8	-23	-2	-3
Cc1c(/C(O)=C2/C(=O)C(=O)N(CCN3CCOCC3)C2c2cccs2)cnn1-c1ccccc1 (stereo unspecified)	17	6.1*	10	0	-6	0
CC(C)(C)C(=O)NC(=S)NNC(=O)c1ccncc1	20	-2	-9	-23	-4	-3
Cc1ccc(NC(=O)CN2C(=O)S/C(=C\c3cccn3-c3cccc(C(=O)O)c3)C2=O)c(C)c1	102*	-2	x	-9	x	-3
CCCOc1ccc(C(=O)NNC(=S)NC(=O)c2ccccc2)cc1	-20	-4	0	71	7	-3
O=C1C(=O)N(CCN2CCOCC2)C(c2ccccn2)/C1=C(/O)c1ccccc1 (stereo unspecified)	58	0	-3	-4	-3	-3
COc1cccc([C@@H](NC(=O)C(F)(F)F)[C@@H]2CCCC=C2c2ccccc2)c1	x	x	-2	x	6	x
S=C1SCN(Cc2cccnc2)CN1Cc1ccccc1	2	0	13	15	9	-2
O=C(CCN1C(=O)/C(=C\C=C\c2ccccc2)SC1=S)Nc1ccc(C(=O)O)cc1	17	8.4*	10	0	-2	-1
COc1ccc([N+](=O)[O-])cc1NC(=O)COC(=O)C12CC3CC(CC(O)(C3)C1)C2	x	x	3	x	4	x
CC(=O)Nc1ccc(S(=O)(=O)N2CCN(c3nc(NC4CCCC4)c4ccccc4n3)CC2)cc1	18	-2	18	2	39*	0
O=c1c2ccccc2sc2ccc(NCCCN3CCOCC3)cc12	x	x	15	-5	1	x
Nc1ncnc2c1ncn2[C@@H]1O[C@H](C(=O)Nc2cc(C(F)(F)F)cc(C(F)(F)F)c2)[C@@H](O)[C@H]1O	x	x	7	x	2	x
COc1ccc(CNC(=O)C(OC(C)=O)c2ccccn2)cc1 (stereo unspecified)	3	5.8*	9	2	-12	-1
CCCCCCCCN1C(=O)[C@H](CC(=O)NCc2ccccc2)C[C@@]2(C(=O)OC)CCCCC=C12	x	x	11	x	8	x
O=C(OCCOc1ccc(Br)cc1)c1ccc(Cl)nc1	33	-3	11	110*	24	-2
CN(Cc1ccccc1)C(=O)c1[nH]cnc1C(=O)Nc1ccccc1	x	x	-4	x	8	x
O=C(CCS(=O)(=O)c1ccc(Cl)cc1)Nc1nc(-c2ccncc2)cs1	55	0	-1	85*	10	1
